# Measured values taken from publication PMC3134944 (Current Chemical Genomics, 2011).
# Assays:
# [1] = molecular target: recombinant human GST-GAPDHS (Homo sapiens, UniProt O14556); test: GAPDHS dose response / IC50 determination; assay type: biochemical
# How it was run: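 IC50 against GST-GAPDHS used the single-point assay conditions with two-fold serial dilutions in DMSO, giving 10 final concentrations from 80 µM to […]. Percent inhibition at each concentration was fitted to a four-parameter variable-slope equation for IC50 and Hill slope. Some runs included 0.01% Tween-20 (final). Ligand efficiency and binding efficiency index were calculated from IC50.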
# GAPDH isozymes = settings: ref PMID: 12788228, PMID: 2353814; cited from earlier work
# purified his-GAPDHS = settings: baculovirus/insect cell expressed his-GAPDHS ref 22; cited from earlier work
# recombinant human GST-GAPDHS, sequence (O14556 69-408): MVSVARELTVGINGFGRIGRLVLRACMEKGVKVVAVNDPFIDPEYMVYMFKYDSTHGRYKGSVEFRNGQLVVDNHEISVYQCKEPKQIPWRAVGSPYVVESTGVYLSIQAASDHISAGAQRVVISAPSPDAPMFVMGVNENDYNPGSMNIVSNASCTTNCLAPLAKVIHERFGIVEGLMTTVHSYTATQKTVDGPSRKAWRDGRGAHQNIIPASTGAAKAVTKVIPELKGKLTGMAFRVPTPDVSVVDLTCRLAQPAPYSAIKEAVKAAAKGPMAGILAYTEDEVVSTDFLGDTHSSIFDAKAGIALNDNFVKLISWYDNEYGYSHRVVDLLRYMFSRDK
smiles,measurement,setting,value
CC1=CC(=O)c2ccccc2C1=O [Menadione],IC50,"[1]; IC50, follow up, absence of Tween-20, dry powder, no detergent",47 µM
same,IC50,"[1]; IC50 in the presence of 0.01% Tween-20, dry powder, 0.01% Tween-20",53 µM
same,inhibitor of GAPDH isozymes in vivo,GAPDH isozymes,non-selective inhibitor
same,active in Prestwick screen against his-GAPDHS,purified his-GAPDHS,identified as actives
